This note sets out measurements from ChEMBL document CHEMBL1148583, “Substituted 2-thioxoimidazolidin-4-ones and imidazolidine-2,4-diones as fatty acid amide hydrolase inhibitors templates” (J Med Chem, 2006).

Assay [1] deals with T1, Fatty-acid amide hydrolase 1 (Rattus norvegicus, UniProt P97612).
T1 sequence (P97612 whole entry): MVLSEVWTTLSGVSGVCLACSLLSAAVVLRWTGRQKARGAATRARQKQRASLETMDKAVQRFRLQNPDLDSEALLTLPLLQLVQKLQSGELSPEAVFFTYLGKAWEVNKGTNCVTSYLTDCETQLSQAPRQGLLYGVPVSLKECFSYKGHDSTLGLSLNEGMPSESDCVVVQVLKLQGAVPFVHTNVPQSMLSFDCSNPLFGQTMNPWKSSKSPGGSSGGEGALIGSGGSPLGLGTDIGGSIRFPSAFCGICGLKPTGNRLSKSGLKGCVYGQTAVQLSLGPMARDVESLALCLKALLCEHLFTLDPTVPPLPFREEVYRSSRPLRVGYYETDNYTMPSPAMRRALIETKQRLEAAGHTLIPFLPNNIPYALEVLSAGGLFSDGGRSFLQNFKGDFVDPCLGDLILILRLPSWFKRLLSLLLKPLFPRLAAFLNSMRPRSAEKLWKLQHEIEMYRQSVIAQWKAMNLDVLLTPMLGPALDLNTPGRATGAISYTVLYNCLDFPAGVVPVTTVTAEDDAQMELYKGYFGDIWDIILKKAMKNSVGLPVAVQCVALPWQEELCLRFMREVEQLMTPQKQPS
Nature of the assay: Inhibitory activity against FAAH in Wistar rat brain homogenate at pH 9.0. The class given is tissue-based. The method in brief:
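Enzyme from male Wistar rat (250-300 g) brain membranes, washed by 36 000g spins and kept at -80 °C. Anandamide hydrolysis at pH 9.0 in 10 mM Tris-HCl, 1 mM EDTA, 0.1% BSA, 37 °C for 10 min. Stopped with cold chloroform/methanol, then the methanol/buffer phase was counted for radioactivity. Inhibition curves run ≥3 times in duplicate; IC50 by nonlinear regression, given as pI50 ± SEM.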

For assay [2], the target named is Cannabinoid receptor 1 (Homo sapiens) (UniProt P21554). Nature of the assay: Displacement of [3H]SR141716A from human CB1 expressed in CHO cells at 10 uM. The class given is cell-based. In short, it runs like this: (§1)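 Membranes from CHO cells expressing hCB1 or hCB2 (40 µg per tube). Radioligand was 1 nM [3H]-SR141716A for CB1 or 1 nM [3H]-CP-55,940 for CB2. Competitor at 10 µM; nonspecific binding defined with 10 µM HU-210. Incubation 1 h at 30 °C in 50 mM Tris-HCl, 3 mM MgCl2, 1 mM EDTA, 0.5% BSA, pH 7.4. Filtered on PEI-treated GF/B and counted. Result is % displacement, ≥3 runs in duplicate, mean ± SEM.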
Cannabinoid receptor 1 (Homo sapiens), sequence (P21554 whole entry): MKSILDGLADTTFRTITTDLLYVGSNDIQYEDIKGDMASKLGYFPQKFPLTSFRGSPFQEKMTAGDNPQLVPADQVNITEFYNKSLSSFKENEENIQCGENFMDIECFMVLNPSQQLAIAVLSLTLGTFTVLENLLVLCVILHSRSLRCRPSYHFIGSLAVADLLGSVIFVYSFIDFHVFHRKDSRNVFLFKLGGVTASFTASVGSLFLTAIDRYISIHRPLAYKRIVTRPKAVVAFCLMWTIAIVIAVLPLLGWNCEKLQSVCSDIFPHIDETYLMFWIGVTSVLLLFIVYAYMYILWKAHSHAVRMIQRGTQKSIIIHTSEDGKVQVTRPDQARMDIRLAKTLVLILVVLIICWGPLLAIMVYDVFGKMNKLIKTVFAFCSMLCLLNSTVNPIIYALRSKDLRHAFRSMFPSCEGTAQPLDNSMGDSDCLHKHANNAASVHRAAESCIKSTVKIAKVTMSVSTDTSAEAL

In assay [3] the target is Cannabinoid receptor 2 (Homo sapiens) (UniProt P34972). Nature of the assay: Displacement of [3H]CP-55940 from human CB2 expressed in CHO cells at 10 uM. It is filed as cell-based. The method in brief: as §1
Cannabinoid receptor 2 (Homo sapiens), sequence (P34972 whole entry): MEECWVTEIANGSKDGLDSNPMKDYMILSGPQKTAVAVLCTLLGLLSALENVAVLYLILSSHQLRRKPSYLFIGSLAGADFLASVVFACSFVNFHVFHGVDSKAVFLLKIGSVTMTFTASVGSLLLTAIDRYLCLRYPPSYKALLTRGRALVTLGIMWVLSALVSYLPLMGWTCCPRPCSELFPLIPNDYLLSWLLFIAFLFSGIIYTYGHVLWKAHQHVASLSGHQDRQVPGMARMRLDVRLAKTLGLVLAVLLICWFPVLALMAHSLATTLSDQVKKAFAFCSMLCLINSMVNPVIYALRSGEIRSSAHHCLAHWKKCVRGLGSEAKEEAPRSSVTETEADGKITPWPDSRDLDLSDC
On the technique in general: In a radioligand displacement assay an active substance lowers the binding of a labelled ligand.

On to `CCCCCCCCCCCCCCN1C(=O)C(c2ccccc2)(c2ccccc2)NC1=S`, for which the IC50 – broadly, the concentration at which inhibition is half-maximal – in assay [1] is 0.891 µM. Besides, the Activity was below 10% in assay [2] and below 20% in assay [3].
For `CCCCCCN1C(=O)NC(c2ccccc2)(c2ccccc2)C1=O`, in that order: 10 µM, 29.9% and below 20%.
